Measurements as given in paper PMC6634314 (Cell chemical biology, 2019).

Experiments:
[1] = target: YES1 (Homo sapiens, UniProt P07947); experiment: MIB washout assay; format: binding; conditions: H23 cells, 1 μM 4h, MIB pulldown ratio SM1-71/SM1-71-R
[2] = target: AAK1 (Homo sapiens, UniProt Q2M2I8); experiment: MIB washout assay; format: binding; conditions: H23 cells, 1 μM 4h, MIB pulldown ratio SM1-71/SM1-71-R
[3] = system: PIK3C3; experiment: MIB washout assay; format: binding, Human; conditions: H23 cells, 1 μM 4h, MIB pulldown ratio SM1-71/SM1-71-R
[4] = system: CSNK2A1; experiment: MIB washout assay; format: binding, Human; conditions: H23 cells, 1 μM 4h, MIB pulldown ratio SM1-71/SM1-71-R
[5] = system: CSNK1E; experiment: MIB washout assay; format: binding, Human; conditions: H23 cells, 1 μM 4h, MIB pulldown ratio SM1-71/SM1-71-R
[6] = system: EPHB2; experiment: MIB washout assay; format: binding, Human; conditions: H23 cells, 1 μM 4h, MIB pulldown ratio SM1-71/SM1-71-R
[7] = system: EPHA2; experiment: MIB washout assay; format: binding, Human; conditions: H23 cells, 1 μM 4h, MIB pulldown ratio SM1-71/SM1-71-R
[8] = system: AGK; experiment: MIB washout assay; format: binding, Human; conditions: H23 cells, 1 μM 4h, MIB pulldown ratio SM1-71/SM1-71-R
[9] = system: CDK9; experiment: MIB washout assay; format: binding, Human; conditions: H23 cells, 1 μM 4h, MIB pulldown ratio SM1-71/SM1-71-R
[10] = system: STK16; experiment: MIB washout assay; format: binding, Human; conditions: H23 cells, 1 μM 4h, MIB pulldown ratio SM1-71/SM1-71-R
[11] = system: IGF1R; experiment: MIB washout assay; format: binding, Human; conditions: H23 cells, 1 μM 4h, MIB pulldown ratio SM1-71/SM1-71-R
[12] = system: TGFBR2; experiment: MIB washout assay; format: binding, Human; conditions: H23 cells, 1 μM 4h, MIB pulldown ratio SM1-71/SM1-71-R
[13] = system: CSNK1G1; experiment: MIB washout assay; format: binding, Human; conditions: H23 cells, 1 μM 4h, MIB pulldown ratio SM1-71/SM1-71-R
[14] = system: PRKD3; experiment: MIB washout assay; format: binding, Human; conditions: H23 cells, 1 μM 4h, MIB pulldown ratio SM1-71/SM1-71-R
[15] = system: LYN; experiment: MIB washout assay; format: binding, Human; conditions: H23 cells, 1 μM 4h, MIB pulldown ratio SM1-71/SM1-71-R
[16] = system: HCK; experiment: MIB washout assay; format: binding, Human; conditions: H23 cells, 1 μM 4h, MIB pulldown ratio SM1-71/SM1-71-R
[17] = system: TGFBR1; experiment: MIB washout assay; format: binding, Human; conditions: H23 cells, 1 μM 4h, MIB pulldown ratio SM1-71/SM1-71-R
[18] = system: WEE1; experiment: MIB washout assay; format: binding, Human; conditions: H23 cells, 1 μM 4h, MIB pulldown ratio SM1-71/SM1-71-R
[19] = system: ACVR1B; experiment: MIB washout assay; format: binding, Human; conditions: H23 cells, 1 μM 4h, MIB pulldown ratio SM1-71/SM1-71-R
[20] = system: MARK2; experiment: MIB washout assay; format: binding, Human; conditions: H23 cells, 1 μM 4h, MIB pulldown ratio SM1-71/SM1-71-R
[21] = system: FYN; experiment: MIB washout assay; format: binding, Human; conditions: H23 cells, 1 μM 4h, MIB pulldown ratio SM1-71/SM1-71-R
[22] = system: CSNK1G3; experiment: MIB washout assay; format: binding, Human; conditions: H23 cells, 1 μM 4h, MIB pulldown ratio SM1-71/SM1-71-R
[23] = system: PAK4; experiment: MIB washout assay; format: binding, Human; conditions: H23 cells, 1 μM 4h, MIB pulldown ratio SM1-71/SM1-71-R
[24] = system: PTK2; experiment: MIB washout assay; format: binding, Human
[25] = system: H23-KRAS^G12C non-small cell lung cancer (NSCLC) cell line; experiment: proliferation assay; format: cell-based, Human
Outline: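 NSCLC lines were mycoplasma-tested and treated with various concentrations of test compound for 72 h. Cell viability was then measured by CellTiter-Glo luminescence.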

[26] = target: MAPK3 (Homo sapiens, UniProt P27361); experiment: mass shift assay; format: binding; conditions: incubated 4 and 24h
Outline: (§1)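 Kinase protein at 0.12 mM in 10 mM HEPES pH 7.5, 500 mM NaCl, incubated with 0.2 mM test compound at 4°C for 4 h and 24 h. Samples were diluted in 0.1% formic acid and desalted on a C3 pre-column. ESI-TOF was run in positive mode at 120 V, and intact mass was obtained by deconvolution to detect the adduct.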

[27] = target: SRC (Homo sapiens, UniProt P12931); experiment: mass shift assay; format: binding; conditions: incubated 4 and 24h
Outline: as §1

[28] = target: MAP2K1 (Homo sapiens, UniProt Q02750); experiment: mass shift assay; format: binding; conditions: incubated 4 and 24h
Outline: as §1

[29] = target: MAP2K2 (Homo sapiens, UniProt P36507); experiment: mass shift assay; format: binding; conditions: incubated 4 and 24h
Outline: as §1

[30] = target: MAPK1 (Homo sapiens, UniProt P28482); experiment: mass shift assay; format: binding; conditions: incubated 4 and 24h
Outline: as §1

[31] = target: MAP2K6 (Homo sapiens, UniProt P52564); experiment: mass shift assay; format: binding; conditions: incubated 4 and 24h
Outline: as §1

[32] = target: BMP2K (Homo sapiens, UniProt Q9NSY1); experiment: MIB dose-dependent kinase inhibition assay; format: binding; conditions: read-out: IC50 in the MIB assay, H23 cell lysate, overnight 4°C
[33] = target: T1, AURKA (Homo sapiens, UniProt O14965); experiment: MIB dose-dependent kinase inhibition assay; format: binding; conditions: read-out: IC50 in the MIB assay, H23 cell lysate, overnight 4°C
T1 sequence (O14965 1-403): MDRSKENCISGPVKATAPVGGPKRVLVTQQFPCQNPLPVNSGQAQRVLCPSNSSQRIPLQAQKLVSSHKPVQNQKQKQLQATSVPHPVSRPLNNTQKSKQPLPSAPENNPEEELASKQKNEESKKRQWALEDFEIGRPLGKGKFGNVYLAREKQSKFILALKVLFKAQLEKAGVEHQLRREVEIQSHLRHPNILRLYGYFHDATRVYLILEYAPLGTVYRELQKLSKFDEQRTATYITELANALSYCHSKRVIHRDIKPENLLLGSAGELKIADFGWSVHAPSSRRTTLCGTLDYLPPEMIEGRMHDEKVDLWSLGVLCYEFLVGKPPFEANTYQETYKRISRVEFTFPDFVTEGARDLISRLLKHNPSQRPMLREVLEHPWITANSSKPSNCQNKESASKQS

Sequence of YES1 (P07947 whole entry): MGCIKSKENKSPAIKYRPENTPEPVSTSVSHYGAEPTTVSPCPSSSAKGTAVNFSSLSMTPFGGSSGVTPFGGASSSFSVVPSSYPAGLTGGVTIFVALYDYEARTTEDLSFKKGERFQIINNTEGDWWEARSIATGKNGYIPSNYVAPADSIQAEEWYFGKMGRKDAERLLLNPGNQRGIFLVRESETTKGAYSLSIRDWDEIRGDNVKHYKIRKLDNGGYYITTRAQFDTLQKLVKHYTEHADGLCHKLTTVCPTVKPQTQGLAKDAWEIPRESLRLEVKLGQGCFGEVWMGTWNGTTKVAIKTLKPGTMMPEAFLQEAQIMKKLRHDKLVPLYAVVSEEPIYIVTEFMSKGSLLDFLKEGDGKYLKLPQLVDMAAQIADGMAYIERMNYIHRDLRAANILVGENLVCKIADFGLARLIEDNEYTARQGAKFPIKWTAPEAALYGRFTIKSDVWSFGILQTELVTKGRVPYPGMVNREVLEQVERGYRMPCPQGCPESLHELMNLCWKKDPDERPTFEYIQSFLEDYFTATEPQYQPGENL
Sequence of AAK1 (Q2M2I8 whole entry): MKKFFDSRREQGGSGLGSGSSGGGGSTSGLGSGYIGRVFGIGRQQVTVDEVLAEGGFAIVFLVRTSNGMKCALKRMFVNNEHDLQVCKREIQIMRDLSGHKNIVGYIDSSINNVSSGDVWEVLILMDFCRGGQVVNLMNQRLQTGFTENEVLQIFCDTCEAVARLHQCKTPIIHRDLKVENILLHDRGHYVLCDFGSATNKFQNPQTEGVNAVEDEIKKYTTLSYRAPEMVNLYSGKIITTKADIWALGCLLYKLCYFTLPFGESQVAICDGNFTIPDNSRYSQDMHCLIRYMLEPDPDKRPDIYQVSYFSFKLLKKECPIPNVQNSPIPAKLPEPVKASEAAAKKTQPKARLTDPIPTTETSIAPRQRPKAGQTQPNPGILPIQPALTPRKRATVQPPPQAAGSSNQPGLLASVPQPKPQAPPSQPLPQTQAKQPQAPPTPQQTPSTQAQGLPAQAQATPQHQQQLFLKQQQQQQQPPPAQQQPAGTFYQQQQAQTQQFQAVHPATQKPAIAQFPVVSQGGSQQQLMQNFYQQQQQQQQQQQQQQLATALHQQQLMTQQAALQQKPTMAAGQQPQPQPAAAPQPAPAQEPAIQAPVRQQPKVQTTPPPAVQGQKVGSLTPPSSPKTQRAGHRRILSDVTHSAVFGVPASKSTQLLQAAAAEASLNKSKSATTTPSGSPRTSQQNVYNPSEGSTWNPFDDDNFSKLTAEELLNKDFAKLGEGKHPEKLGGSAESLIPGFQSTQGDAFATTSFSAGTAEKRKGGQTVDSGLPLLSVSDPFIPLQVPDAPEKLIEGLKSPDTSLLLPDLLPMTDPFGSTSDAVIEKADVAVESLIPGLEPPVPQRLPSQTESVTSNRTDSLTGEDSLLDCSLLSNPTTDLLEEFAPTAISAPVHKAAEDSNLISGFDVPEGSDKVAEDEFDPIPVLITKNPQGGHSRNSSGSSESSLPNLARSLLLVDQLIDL
Sequence of MAPK1 (P28482 whole entry, species assumed): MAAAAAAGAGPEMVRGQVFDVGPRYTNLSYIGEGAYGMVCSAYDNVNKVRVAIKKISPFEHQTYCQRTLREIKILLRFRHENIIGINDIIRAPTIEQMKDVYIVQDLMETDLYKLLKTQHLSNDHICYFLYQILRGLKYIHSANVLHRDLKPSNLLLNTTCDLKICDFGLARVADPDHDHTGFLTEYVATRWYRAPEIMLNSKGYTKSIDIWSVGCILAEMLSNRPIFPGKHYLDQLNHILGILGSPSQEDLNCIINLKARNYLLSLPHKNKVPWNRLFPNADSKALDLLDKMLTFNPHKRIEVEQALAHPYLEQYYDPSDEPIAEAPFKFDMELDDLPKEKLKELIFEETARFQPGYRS
Sequence of BMP2K (Q9NSY1 whole entry): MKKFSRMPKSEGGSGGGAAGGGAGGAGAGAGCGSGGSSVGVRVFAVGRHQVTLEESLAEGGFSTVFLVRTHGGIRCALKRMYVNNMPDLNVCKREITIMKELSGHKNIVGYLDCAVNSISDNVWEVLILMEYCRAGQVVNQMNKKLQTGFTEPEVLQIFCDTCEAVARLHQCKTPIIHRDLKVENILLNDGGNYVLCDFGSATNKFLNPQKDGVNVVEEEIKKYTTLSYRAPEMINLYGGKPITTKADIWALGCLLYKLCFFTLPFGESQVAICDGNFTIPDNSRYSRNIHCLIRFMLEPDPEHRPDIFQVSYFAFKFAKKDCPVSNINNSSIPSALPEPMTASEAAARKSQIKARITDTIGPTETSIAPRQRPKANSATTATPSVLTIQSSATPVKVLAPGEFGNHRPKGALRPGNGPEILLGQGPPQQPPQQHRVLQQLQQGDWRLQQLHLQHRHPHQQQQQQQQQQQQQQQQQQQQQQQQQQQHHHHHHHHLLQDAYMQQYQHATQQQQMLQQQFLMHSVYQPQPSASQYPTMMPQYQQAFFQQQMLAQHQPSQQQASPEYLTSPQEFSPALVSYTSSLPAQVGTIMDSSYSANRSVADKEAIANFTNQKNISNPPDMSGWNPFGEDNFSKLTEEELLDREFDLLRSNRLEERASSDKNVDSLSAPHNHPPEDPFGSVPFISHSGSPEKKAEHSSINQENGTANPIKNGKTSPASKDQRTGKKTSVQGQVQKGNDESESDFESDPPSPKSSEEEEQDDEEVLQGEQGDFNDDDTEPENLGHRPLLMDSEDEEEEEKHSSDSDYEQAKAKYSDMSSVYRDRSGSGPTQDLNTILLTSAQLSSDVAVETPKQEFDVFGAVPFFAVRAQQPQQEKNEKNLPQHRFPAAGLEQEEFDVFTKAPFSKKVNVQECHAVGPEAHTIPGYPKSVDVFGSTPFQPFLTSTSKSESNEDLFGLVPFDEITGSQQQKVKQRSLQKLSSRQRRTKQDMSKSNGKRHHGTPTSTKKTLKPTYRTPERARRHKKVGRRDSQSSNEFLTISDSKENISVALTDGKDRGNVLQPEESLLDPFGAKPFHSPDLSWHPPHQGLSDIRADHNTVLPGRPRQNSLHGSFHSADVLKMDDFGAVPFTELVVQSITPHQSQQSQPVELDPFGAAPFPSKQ
Sequence of SRC (P12931 whole entry, species assumed): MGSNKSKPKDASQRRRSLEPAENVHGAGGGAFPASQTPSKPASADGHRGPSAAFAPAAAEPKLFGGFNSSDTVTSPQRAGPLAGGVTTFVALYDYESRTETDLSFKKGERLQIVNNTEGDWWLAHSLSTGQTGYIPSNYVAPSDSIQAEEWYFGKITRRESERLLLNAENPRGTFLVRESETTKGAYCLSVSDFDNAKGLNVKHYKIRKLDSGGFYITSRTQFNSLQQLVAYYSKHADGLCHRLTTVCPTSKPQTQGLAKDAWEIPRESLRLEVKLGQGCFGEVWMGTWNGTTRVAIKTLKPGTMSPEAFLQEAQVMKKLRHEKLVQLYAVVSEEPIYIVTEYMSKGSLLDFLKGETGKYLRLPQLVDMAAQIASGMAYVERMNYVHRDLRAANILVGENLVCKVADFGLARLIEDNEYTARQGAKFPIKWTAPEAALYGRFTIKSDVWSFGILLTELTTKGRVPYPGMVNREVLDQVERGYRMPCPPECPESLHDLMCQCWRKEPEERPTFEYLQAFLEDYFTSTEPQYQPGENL
Sequence of MAP2K1 (Q02750 whole entry, species assumed): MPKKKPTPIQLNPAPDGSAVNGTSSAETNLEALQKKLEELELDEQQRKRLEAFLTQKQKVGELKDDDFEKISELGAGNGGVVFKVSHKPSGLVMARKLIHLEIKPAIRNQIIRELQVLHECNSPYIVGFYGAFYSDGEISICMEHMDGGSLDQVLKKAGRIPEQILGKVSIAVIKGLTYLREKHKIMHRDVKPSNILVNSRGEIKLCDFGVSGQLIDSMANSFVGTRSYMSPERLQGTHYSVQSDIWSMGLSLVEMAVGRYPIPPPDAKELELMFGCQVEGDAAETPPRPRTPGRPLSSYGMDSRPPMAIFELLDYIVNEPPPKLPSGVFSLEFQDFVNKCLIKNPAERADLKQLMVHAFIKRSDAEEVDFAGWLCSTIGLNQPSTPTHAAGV
Sequence of MAP2K2 (P36507 whole entry, species assumed): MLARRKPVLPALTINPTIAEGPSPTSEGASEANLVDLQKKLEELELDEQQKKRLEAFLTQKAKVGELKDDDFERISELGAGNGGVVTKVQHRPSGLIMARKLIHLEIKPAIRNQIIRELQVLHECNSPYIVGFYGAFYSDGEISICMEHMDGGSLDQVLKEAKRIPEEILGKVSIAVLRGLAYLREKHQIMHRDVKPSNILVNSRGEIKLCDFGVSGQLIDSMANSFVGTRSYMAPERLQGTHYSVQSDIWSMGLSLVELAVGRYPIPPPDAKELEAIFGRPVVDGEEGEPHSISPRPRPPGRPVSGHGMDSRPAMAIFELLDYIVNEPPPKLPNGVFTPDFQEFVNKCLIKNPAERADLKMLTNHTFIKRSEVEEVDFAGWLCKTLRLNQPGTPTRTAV
Sequence of MAPK3 (P27361 whole entry): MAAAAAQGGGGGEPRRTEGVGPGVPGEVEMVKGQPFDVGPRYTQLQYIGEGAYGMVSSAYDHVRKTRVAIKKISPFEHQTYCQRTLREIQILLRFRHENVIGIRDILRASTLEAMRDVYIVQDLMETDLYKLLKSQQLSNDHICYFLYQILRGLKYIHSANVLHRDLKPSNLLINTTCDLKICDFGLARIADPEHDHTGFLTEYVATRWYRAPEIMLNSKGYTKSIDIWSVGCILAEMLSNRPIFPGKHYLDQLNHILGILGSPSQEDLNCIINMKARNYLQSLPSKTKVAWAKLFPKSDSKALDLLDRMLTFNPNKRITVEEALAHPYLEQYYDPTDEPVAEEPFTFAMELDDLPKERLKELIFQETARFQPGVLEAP

C=CC(=O)Nc1ccccc1Nc1nc(Nc2ccc(N3CCN(C)CC3)cc2)ncc1Cl [SM1-71]
BI-0h ([1]; 0h post-washout): 0.21
BI-6h ([1]; 6h post-washout): 0.1
BI-0h ([2]; 0h post-washout): 0.27
BI-6h ([2]; 6h post-washout): 0.32
BI-0h ([3]; 0h post-washout): 0.28
BI-6h ([3]; 6h post-washout): 0.44
BI-0h ([4]; 0h post-washout): 0.8
BI-6h ([4]; 6h post-washout): 0.64
BI-0h ([5]; 0h post-washout): 0.79
BI-6h ([5]; 6h post-washout): 0.58
BI-0h ([6]; 0h post-washout): 0.7
BI-6h ([6]; 6h post-washout): 0.5
BI-0h ([7]; 0h post-washout): 0.71
BI-6h ([7]; 6h post-washout): 0.49
BI-0h ([8]; 0h post-washout): 0.66
BI-6h ([8]; 6h post-washout): 0.5
BI-0h ([9]; 0h post-washout): 0.46
BI-6h ([9]; 6h post-washout): 0.96
BI-0h ([10]; 0h post-washout): 0.51
BI-6h ([10]; 6h post-washout): 0.76
BI-0h ([11]; 0h post-washout): 0.45
BI-6h ([11]; 6h post-washout): 0.64
BI-0h ([12]; 0h post-washout): 0.53
BI-6h ([12]; 6h post-washout): 0.6
BI-0h ([13]; 0h post-washout): 0.55
BI-6h ([13]; 6h post-washout): 0.81
BI-0h ([14]; 0h post-washout): 0.59
BI-6h ([14]; 6h post-washout): 0.72
BI-0h ([15]; 0h post-washout): 1.1
BI-6h ([15]; 6h post-washout): 0.79
BI-0h ([16]; 0h post-washout): 1.3
BI-6h ([16]; 6h post-washout): 0.85
BI-0h ([17]; 0h post-washout): 1.09
BI-6h ([17]; 6h post-washout): 0.8
BI-0h ([18]; 0h post-washout): 0.98
BI-6h ([18]; 6h post-washout): 0.63
BI-0h ([19]; 0h post-washout): 0.9
BI-6h ([19]; 6h post-washout): 0.92
BI-0h ([20]; 0h post-washout): 0.74
BI-6h ([20]; 6h post-washout): 1.13
BI-0h ([21]; 0h post-washout): 0.81
BI-6h ([21]; 6h post-washout): 0.91
BI-0h ([22]; 0h post-washout): 0.77
BI-6h ([22]; 6h post-washout): 0.75
BI-0h ([23]; 0h post-washout): 0.93
BI-6h ([23]; 6h post-washout): 0.9
BI-0h ([24]; H23 cells, 1 μM 4h, 0h post-washout, MIB pulldown ratio SM1-71/SM1-71-R): 1.3
BI-6h ([24]; H23 cells, 1 μM 4h, 6h post-washout, MIB pulldown ratio SM1-71/SM1-71-R): 1.12
Binding ([24]; class from BI 0h and 6h): Strongly Reversible (BI0h,6h greater than 1 suggesting a strong preference for reversible mode of inhibition)
growth inhibitory effects ([25]; H23-KRAS^G12C cells (Fig. S2)): strong growth inhibitory effects
IC50 ([25]; proliferation assays, H23-KRAS^G12C cells (Fig. S2A)): 400 nM
covalent adduct formation (mass shift) [26]: formed covalent adducts
covalent adduct formation (mass shift) [27]: formed covalent adducts
covalent adduct formation (mass shift) [28]: formed covalent adducts
covalent adduct formation (mass shift) [29]: formed covalent adducts
covalent adduct formation (mass shift) [30]: formed covalent adducts
covalent adduct formation (mass shift) [31]: formed covalent adducts
IC50 [32]: < 10 nM
IC50 [33]: < 10 nM
